# Most compounds without a hit are left out; they make up all but 1.6% or so of the library.
# PPC-1+TRAIL kill – compounds killing PPC-1 cancer cells with TRAIL present, primary screen, TRAIL potentiator project, ATPLite luminescence, uHTS; PPC-1 cells + TRAIL, ATPLite viability luminescence; cell killing (% activity), % at 4 µM or 5 µM; 0.41% of 220,000 active;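 active = cell killing above 50% in the first pass at 4 µM, then a duplicate retest at 5 µM averaging 50% or more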;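 note: plate controls were cells with TRAIL plus DMSO for no effect and medium-only wells lacking cells for full effect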
# FLuc inh counter – firefly luciferase enzyme inhibitors, primary screen, artefact control for luciferase-based inhibitor screens, biochemical, luminescence, ATPLite | 10 min | 1.5% of 200,000 active | inhibition, % at 10 µM | Luciferin 4-monooxygenase (Photinus pyralis), P08659;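 active = inhibition above about 50% when tested at 10 µM, limit read from the data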
# Target sequence (P08659 whole entry, looked up): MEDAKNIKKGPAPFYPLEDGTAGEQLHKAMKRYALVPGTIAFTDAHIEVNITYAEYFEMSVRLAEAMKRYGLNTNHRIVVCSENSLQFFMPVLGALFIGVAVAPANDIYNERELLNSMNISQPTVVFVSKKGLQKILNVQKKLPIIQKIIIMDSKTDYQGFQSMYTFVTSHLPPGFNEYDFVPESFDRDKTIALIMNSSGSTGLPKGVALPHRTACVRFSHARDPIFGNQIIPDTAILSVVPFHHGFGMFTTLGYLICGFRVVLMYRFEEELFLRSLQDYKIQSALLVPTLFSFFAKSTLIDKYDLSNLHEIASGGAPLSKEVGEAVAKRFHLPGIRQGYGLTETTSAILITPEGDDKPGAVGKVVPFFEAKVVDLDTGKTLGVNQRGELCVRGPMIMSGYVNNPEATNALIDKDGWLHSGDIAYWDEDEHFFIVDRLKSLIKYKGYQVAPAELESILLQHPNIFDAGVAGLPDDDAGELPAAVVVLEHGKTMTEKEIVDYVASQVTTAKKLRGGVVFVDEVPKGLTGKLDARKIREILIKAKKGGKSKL
# TRAIL sens C8 – viability loss with TRAIL in NB7+C8 cells, primary screen, TRAIL sensitizer project, cell-based, ATPlite luminescence. inhibition (viability loss, TRAIL sensitization), % at 10 µM. 1% of 360,000 active;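 active = compounds causing at least 50% loss of cell viability in the single-dose screen, relative to plate controls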
# FLuc act counter – FLuc activators, initial screening, artefact control for FLuc-dependent activation tests, biochemical, ATPlite luminescence; ATPlite luciferase biochemical, 10 min; 0 = ATP-free wells, 1 = DMSO control; activation factor at 10 µM; 200,000 tested, under 10 active; AID 1027, 2008;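 active = luciferase activation factor, scaled between plate controls, of at least 2 with compound at 10 µM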
#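 test system = cell-free luciferase reagent | medium = PBS as buffer for the ATP substrate | dosing = test compounds dosed from 2 mM stocks in 100% DMSO | incubation = 10 min at ambient temperature | detection = luminescence measurement of luciferase light output | benchmarks = low control with PBS replacing ATP, high control enzyme plus ATP without compound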
# * = called active by the depositor; nt = not tested or not shown.
SMILES,PPC-1+TRAIL kill,FLuc inh counter,TRAIL sens C8,FLuc act counter
CCCc1cc(=O)oc2cc(OCC(=O)NC3CCN(Cc4ccccc4)CC3)ccc12,nt,nt,11,nt
O=C(Nc1nnc(-c2cccs2)o1)c1ccco1,18,2,-9,1
COn1c(SCc2ccccc2)nc2ccccc2c1=O,14,0,69*,1
Clc1ccccc1-c1nnc(-c2cccs2)o1,28,57*,31,0.4
O=c1c(Br)c(Br)cnn1-c1ccccc1,33,-4,97*,1
CCCNC(=O)C1(C)CCCN(Cc2ccc(Oc3ccccc3)cc2)C1 (configuration not stated),nt,nt,4,nt
Cc1ccc(N(Cc2cc(=O)[nH]c3ccccc23)C(=O)CCl)c(C)c1,nt,nt,52*,nt
S=C(Nc1ccc2nccnc2c1)N1CCOCC1,-5,0,0,1
CCn1c(-c2cc(-c3ccc(C)cc3)nc3ccccc23)n[nH]c1=S,19,32,6,0.7
O=C(CN(Cc1ccccc1)C(=O)CCl)c1cccc(Br)c1,nt,nt,97*,nt
COc1ccc(CCNC(=O)C2CCN(Cc3nc(-c4cccc(Cl)c4)oc3C)CC2)cc1OC,18,-8,54*,1.1
O=C(Nc1cccnc1)c1ccc(Cl)c(S(=O)(=O)N2CCCCC2)c1,nt,nt,7,nt
CC(=O)Nc1cccc(C(=O)NC2CCCc3c2cnn3-c2cc(C)cc(C)c2)c1 (configuration not stated),nt,nt,-3,nt
CC1CCC/C(=N/Nc2nc3ccccc3s2)C1 (configuration not stated),26,72*,4,0.3
CCOC(=O)c1sc(NC(=O)c2ccccc2)cc1C,40,69*,50*,0.3
CC1=NNC(=O)/C1=C\c1cn(-c2ccccc2)nc1-c1ccccc1,42,-4,63*,1
Cc1ccn2c(c1)nc(=S)n2C(=O)c1ccccc1,82*,96*,89*,0
c1ccc(-c2cnc(-c3ccccc3)nc2)cc1,-2,66*,75*,0.3
O=C(O)Cc1c[nH]c2ccccc12,nt,nt,-5,nt
O=C(N/N=C/c1ccc(Br)cc1)c1ccc(F)cc1,1,39,2,0.6
CCCCN(C)CCCNC(=O)CN1C(=O)COc2ccc(S(=O)(=O)N3CCOCC3)cc21,nt,nt,-5,nt
CCn1c(-c2ccc(N)cc2)nc2ccccc21,-18,1,10,1
C=Cc1cnc([N+](=O)[O-])n1C,nt,nt,-10,nt
O=C(CS(=O)(=O)c1ccccc1)c1ccc2c(c1)OCCO2,19,58*,5,0.4
CCN(CC(=O)N1CCOCC1)S(=O)(=O)c1ccc2ccccc2c1,nt,nt,-1,nt
SMILES,PPC-1+TRAIL kill,FLuc inh counter,TRAIL sens C8,FLuc act counter
O=C(/C=C/c1cccs1)Nc1cccc(NC(=O)/C=C/c2cccs2)n1,28,60*,73*,0.4
Cc1nn(CC(C)C)c2sc(C(=O)NC3CC(C)(C)NC(C)(C)C3)cc12,nt,nt,-7,nt
C=CC(=O)Nc1cccc(Nc2nc(N[C@H]3CC[C@H](N(C)C)CC3)nc3c2ncn3C(C)C)c1,nt,nt,83*,nt
Oc1ccc2ccccc2c1C=Nc1ccc(Cl)cn1,13,0,-4,1
CCCN(C(=O)c1nc2nc(C)cc(C)n2n1)c1c(N)n(Cc2ccccc2)c(=O)[nH]c1=O,nt,nt,10,nt
O=C(O)COn1c(-c2ccccc2)nc2ccc(Cl)cc21,49,68*,5,0.3
NS(=O)(=O)c1ccc(NC(=O)COC(=O)Cc2c[nH]c3ccccc23)cc1,nt,nt,-6,nt
Cc1ccc(/C=C/C(=O)c2nc3ccccc3[nH]2)cc1,15,94*,46,0.1
COc1ccc(N=Cc2[nH]c3ccccc3c2O)cc1,21,86*,0,0.1
COCOCCn1cc(CN2CCS(=O)(=O)N(Cc3ccc(-c4ccc(Cl)nc4)cc3)C(C(C)C)C2=O)nn1 (configuration not stated),nt,nt,-11,nt
Cc1cc(-c2ccccc2)nc(Nc2nc3c(C)cccc3c(=O)[nH]2)n1,nt,nt,71*,nt
CCOc1ccc2nc(NC(=O)Nc3cccs3)sc2c1,10,67*,46,0.3
Cc1ccc(/C=C/C(=O)N2CCc3ccccc3C2)cc1,32,51*,13,0.5
O=C(NCCOc1ccccc1)c1cccc2c1C(=O)c1ccc(Cl)cc1S2(=O)=O,nt,nt,55*,nt
COc1ccccc1NC(=O)Nc1nnc(-c2ccco2)s1,9,-4,nt,1
Clc1nccnc1N/N=C/c1ccc(Br)cc1,nt,nt,-1,nt
COc1ccc2nc(/N=C\N(C)C)sc2c1,12,16,-11,0.8
O=C(N/N=C1\CCc2ccccc21)c1ccc(O)cc1,33,66*,33,0.3
Cc1ccc(C(=O)/C=C/c2ccc3c(c2)OCO3)o1,9,80*,-10,0.2
O=C(c1ccccc1)c1cc(Cl)ccc1N1C(=O)C=CC1=O,23,58*,2,0.4
C[C@@H]1CN([C@@H](C)CO)C(=O)c2cc(NC(=O)C3CC3)ccc2O[C@@H]1CN(C)C(=O)NC1CCCCC1,nt,nt,-18,nt
Cc1ccc(S(=O)(=O)N2CCCC2)cc1C(=O)NCc1ccccc1CN1CCCC1,nt,nt,5,nt
C#CCOCCOCCOCCNc1nc(N2CCN(C(=O)CCCCCCCCCCNC(=O)Cn3cc(CCCCCN)nn3)CC2)nc(N2CCN(C(=O)CCCCCCCCCCNC(=O)[C@H]([C@@H](C)CC)n3cc(CCCCCN)nn3)CC2)n1,nt,nt,75*,nt
O=c1/c(=C\c2cccnc2)sc2nc3ccccc3n12,26,58*,-3,0.4
N#Cc1ccc(/C=C/C(=O)c2ccco2)cc1,18,10,-14,0.9
SMILES,PPC-1+TRAIL kill,FLuc inh counter,TRAIL sens C8,FLuc act counter
Cc1ccc2oc(-c3ccccc3)nc2c1,9,76*,12,0.2
CSCCC(C)N1CCC(Oc2ccc(C(=O)NCc3ccccn3)cc2)CC1 (configuration not stated),nt,nt,-8,nt
CN(C)c1ccc(NC(=O)COC(=O)CCC(=O)c2ccc(F)cc2)cc1,9,51*,-8,0.5
CCOC(=O)c1c(C)[nH]c(C2=NNC(=NC3CC3)SC2)c1C,20,71*,33,0.3
Cc1ccccc1C(=O)Nc1ccc2c(c1)OCCO2,nt,nt,62*,nt
O=C1OC(c2ccccc2)=C/C1=C/c1cccs1,8,79*,-6,0.2
Cc1ccc2c(Cl)c(C(=O)Nc3cc(C)on3)sc2c1,-7,13,0,0.9
CN=CC1=C(O)c2ccccc2C1=O,-4,-4,-12,1
Cc1ccc(S(=O)(=O)N2CC(O)C[C@H]2C(=O)OCC(=O)N2CCN(c3ccc(F)cc3)CC2)cc1C (some centres not stated),nt,nt,-5,nt
Clc1ccc(Cn2ncc3c(N4CCN(c5ccccc5)CC4)ncnc32)cc1,nt,nt,74*,nt
